From ChEMBL document CHEMBL1123103, “Pyrimidinones. 1. 2-Amino-5-halo-6-aryl-4(3H)-pyrimidinones. Interferon-inducing antiviral agents” (1985)
The source made the active and inactive calls. No cut-off for these calls is given here.

Columns and labels:
[1] = system: Mus musculus; experiment: The compound was evaluated for the serum interferon response from a single 800 mg/kg intraperitoneal administration in vesicular stomatitis virus on […] cells; Range 500-1000 units/mL; assay type: functional
In short: (§1)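 Mice got a single ip 800 mg/kg dose. Blood was drawn 3, 6, 8 and 12 h later from five mice per group and pooled. Interferon titer was measured by plaque reduction with vesicular stomatitis virus on L929 cells. Titer is the reciprocal serum dilution cutting plaques by 50% versus untreated cultures. Peak response within 24 h was banded: ≥2000, ~500-1000, ~50-500, ~10-50 U/mL.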

[2] = system: Semliki Forest virus; experiment: Effective dose administered perorally againist Forest virus infected mice; assay type: functional; details: po
In short: (§2)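 ICR or CD-1 mice of both sexes got one drug dose by the route in the line (ip, po or sc). The drug was a suspension in 0.9% NaCl or in a CMC/polysorbate 80/benzyl alcohol/NaCl vehicle. […] Deaths were recorded daily for 6 days, 24 mice/group. ED50 is the minimal dose protecting 50% of mice, by probit analysis.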

[3] = system: Semliki Forest virus; experiment: Antiviral activity against Forest virus (SFV); assay type: functional; in short: as §2
[4] = system: Human alphaherpesvirus 1; experiment: Intraperitoneal administration against herpes simplex virus type-1 (HSV-1) infected mice; assay type: functional
In short: (§3)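 ICR or CD-1 mice got drug ip in saline as the total daily dose (mg/kg/day). It was split into doses at -40, -28, -20, -3 and +3 h relative to ip inoculation with 5.6×10^4 pfu HSV-1. Mice were followed for 22 days, 15/group. Protection index = (control mortality − treated mortality)/control mortality; >0.25 counted active. Only the lowest protective dose is recorded.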

[5] = system: Semliki Forest virus; experiment: Effective dose administered subcutaneously against Forest virus infected mice; assay type: functional, organism-based
In short: (§4)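 Drug was suspended in 0.9% NaCl or in a carboxymethylcellulose/polysorbate 80/benzyl alcohol/NaCl vehicle. Deaths were recorded daily for 6 days, with 24 mice per group. The ED50 is the minimal dose protecting 50% of mice, calculated by probit analysis.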

[6] = system: Semliki Forest virus; experiment: Effective dose administered perorally against Forest virus infected mice; assay type: functional, organism-based; in short: as §4
[7] = system: Semliki Forest virus; experiment: Effective dose administered subcutaneously againist Forest virus infected mice; assay type: functional; details: sc; in short: as §2
[8] = system: Mus musculus; experiment: The compound was evaluated for the serum interferon response from a single 800 mg/kg intraperitoneal administration in vesicular stomatitis virus on […] cells; range 500-1000 units/mL; assay type: functional; in short: as §1
[9] = system: Semliki Forest virus; experiment: Effective dose administered intraperitoneally againist Forest virus infected mice; assay type: functional, organism-based; in short: as §4
[10] = system: Mus musculus; experiment: Evaluation for serum interferon response from a single 800 mg/kg intraperitoneal administration in vesicular stomatitis virus on […] cells; Range 10-50 units/mL; assay type: functional; in short: as §1
[11] = system: Mus musculus; experiment: Protection index after intraperitoneal administration (50 mg/kg/day) against herpes simplex virus type-1 (HSV-1) infected mice [protection index=(control mortality-treated mortality)/control mortality]; assay type: functional; in short: as §3
[12] = system: Vesicular stomatitis virus; experiment: Evaluation for serum interferon response from a single 800 mg/kg intraperitoneal administration in vesicular stomatitis virus on […] cells.; assay type: functional; in short: as §1

Nc1nc(O)c(Cl)c(-c2cc(F)ccc2F)n1 was tested, and the IFN [1] was 500 units/mL, the ED50 [2] was over 400 mg/kg and the ED50 [3] was 165 mg/kg.
With Nc1nc(O)c(Br)c(-c2ccncc2)n1 the Protection index [4] was 0, the ED50 [5] was “inactive” and the ED50 [6] was “inactive”. It also gave an ED50 [3] of over 400 mg/kg.
Cc1ccccc1-c1nc(N)nc(O)c1Cl gave a Protection index [4] of 0.13, an ED50 [7] of 350 mg/kg and an IFN [8] of 500 units/mL. It also gave an ED50 [2] of over 400 mg/kg and an ED50 [3] of 130 mg/kg.
For N#Cc1ccc(-c2nc(N)nc(O)c2I)cc1, the ED50 [9] was “inactive” and the Protection index [4] was 0.
With CCCOc1cccc(-c2nc(N)nc(O)c2Cl)c1 the Protection index [4] was 0.13, the IFN [10] was 10 units/mL and the ED50 [2] was over 400 mg/kg. It also gave an ED50 [3] of 40 mg/kg.
CCCOc1cccc(-c2nc(N)nc(O)c2I)c1 showed a Protection index [4] of 0, an IFN [10] of 10 units/mL and an ED50 [3] of 100 mg/kg.
Nc1nc(O)c(I)c(-c2ccoc2)n1 was tested, and the ED50 [5] was “inactive”, the ED50 [6] was “inactive” and the ED50 [3] was over 400 mg/kg.
Work on Nc1nc(O)c(I)c(-c2ccco2)n1 yielded a Protection index [4] of 0.28, an ED50 [7] of over 400 mg/kg and an IFN [10] of 10 units/mL. The ED50 [2] was over 400 mg/kg and the ED50 [3] was 135 mg/kg.
For COc1cccc(-c2nc(N)nc(O)c2I)c1, the ED50 [7] was over 400 mg/kg, the Protection index [11] was 0.54 and the IFN [10] was 10 units/mL. The ED50 [2] was over 400 mg/kg and the ED50 [3] was 40 mg/kg.
In the case of COc1cccc(-c2nc(N)nc(O)c2Br)c1OC, the ED50 [9] is reported as “inactive”.
In the case of Nc1nc(O)c(Cl)c(-c2ccc(O)cc2)n1, the ED50 [5] is reported as “inactive”, the ED50 [6] is reported as “inactive” and the ED50 [3] is reported as over 400 mg/kg.
With Nc1nc(O)c(Br)c(-c2ccc(-c3ccccc3)cc2)n1 the ED50 [9] was “inactive”, the ED50 [5] was “inactive” and the ED50 [6] was “inactive”.
COc1ccc(-c2nc(N)nc(O)c2Br)cc1 was tested, and the ED50 [5] was “inactive”, the ED50 [6] was “inactive” and the ED50 [3] was over 400 mg/kg.
Molecule Cc1ccc(-c2nc(N)nc(O)c2I)cc1 has an ED50 [7] of over 400 mg/kg, an IFN [10] of 10 units/mL and an ED50 [2] of over 400 mg/kg. For the same molecule, the ED50 [3] was 115 mg/kg.
Nc1nc(O)c(I)c(-c2c(F)cc(F)cc2F)n1 was tested, and the ED50 [9] was “inactive” and the Protection index [4] was 0.
For COc1cccc(-c2nc(N)nc(O)c2Cl)c1OC, the ED50 [9] was “inactive”.
Molecule CCCOc1cccc(-c2nc(N)nc(O)c2Br)c1 has a Protection index [4] of 0.4, an ED50 [7] of over 400 mg/kg and an IFN [10] of 10 units/mL. The ED50 [2] was over 400 mg/kg and the ED50 [3] was 100 mg/kg.
In the case of COc1ccc(-c2nc(N)nc(O)c2I)cc1, the ED50 [5] is reported as “inactive”, the ED50 [6] is reported as “inactive” and the ED50 [3] is reported as over 400 mg/kg.
With Nc1nc(O)c(Cl)c(-c2cccc(I)c2)n1 the ED50 [9] was “inactive”.
For Nc1nc(O)c(Br)c(-c2ccc(OCc3ccccc3)cc2)n1, the ED50 [9] was “inactive”.
Work on Nc1nc(O)c(I)c(-c2ccc(Cl)cc2)n1 yielded a Protection index [4] of 0.27, an ED50 [7] of over 400 mg/kg and an IFN [10] of 10 units/mL. For the same molecule, the ED50 [2] was over 400 mg/kg and the ED50 [3] was 110 mg/kg.
Nc1nc(O)c(Br)c(-c2ccc3ccccc3c2)n1 was tested, and the ED50 [5] was “inactive”, the ED50 [6] was “inactive” and the ED50 [3] was over 400 mg/kg.
With Nc1nc(O)c(Br)c(-c2c(F)ccc(F)c2F)n1 the ED50 [9] was “inactive” and the Protection index [4] was 0.
Nc1nc(O)c(Br)c(-c2cccc3ccccc23)n1 showed a Protection index [4] of 0, an ED50 [7] of over 400 mg/kg and an IFN [10] of 10 units/mL. The ED50 [2] was over 400 mg/kg and the ED50 [3] was 40 mg/kg.
Nc1nc(O)c(Br)c(-c2cc(Br)c(O)c(Br)c2)n1 was tested, and the ED50 [9] was “inactive”.
In the case of CN(C)c1ccc(-c2nc(N)nc(O)c2Br)cc1, the ED50 [9] is reported as “inactive”, the Protection index [4] is reported as 0.13 and the ED50 [5] is reported as “inactive”. For the same molecule, the ED50 [6] was “inactive”.
COc1cccc(-c2nc(N)nc(O)c2Cl)c1 showed an ED50 [7] of 205 mg/kg, a Protection index [11] of 0.92 and an IFN [12] of 50 units/mL. For the same molecule, the ED50 [2] was over 400 mg/kg and the ED50 [3] was 15 mg/kg.
Nc1nc(O)c(Cl)c(-c2ccc(OCc3ccccc3)cc2)n1 was tested, and the ED50 [9] was “inactive”.
Nc1nc(O)c(Br)c(-c2ccc(O)cc2)n1 was tested, and the ED50 [5] was “inactive”, the ED50 [6] was “inactive” and the ED50 [3] was over 400 mg/kg.
Nc1nc(O)c(Cl)c(-c2ccc3ccccc3n2)n1 was tested, and the ED50 [9] was “inactive”, the Protection index [4] was 0.07 and the ED50 [5] was “inactive”. For the same molecule, the ED50 [6] was “inactive”.
For Nc1nc(O)c(Br)c(-c2ccccc2O)n1, the ED50 [9] was “inactive”.
Work on Nc1nc(O)c(I)c(-c2cnccn2)n1 yielded an ED50 [7] of over 400 mg/kg, an IFN [8] of 500 units/mL and an ED50 [2] of over 400 mg/kg. For the same molecule, the ED50 [3] was 275 mg/kg.
Molecule COc1cccc(-c2nc(N)nc(O)c2Br)c1 has an ED50 [7] of 55 mg/kg, a Protection index [11] of 0.62 and an IFN [12] of 50 units/mL. For the same molecule, the ED50 [2] was over 400 mg/kg and the ED50 [3] was 10 mg/kg.
With Nc1cccc(-c2nc(N)nc(O)c2Br)c1 the ED50 [9] was “inactive”.
With COc1cccc(-c2nc(N)nc(O)c2I)c1OC the ED50 [9] was “inactive”.
With Nc1nc(O)c(Br)c(-c2ccc(Cl)cc2)n1 the ED50 [7] was over 400 mg/kg, the IFN [10] was 10 units/mL and the ED50 [2] was over 400 mg/kg. It also gave an ED50 [3] of 100 mg/kg.
For Nc1nc(O)c(Br)c(-c2ccc3ccccc3n2)n1, the ED50 [9] was “inactive”, the Protection index [4] was 0.14 and the ED50 [5] was “inactive”. For the same molecule, the ED50 [6] was “inactive”.
For Nc1nc(O)c(Br)c(-c2ccccc2F)n1, the ED50 [7] was 200 mg/kg, the Protection index [11] was 0.69 and the IFN [12] was 50 units/mL. For the same molecule, the ED50 [2] was over 400 mg/kg and the ED50 [3] was 25 mg/kg.
Nc1nc(O)c(Cl)c(-c2cccc(F)c2F)n1 showed a Protection index [4] of 0.93, an IFN [1] of 500 units/mL and an ED50 [2] of 200 mg/kg. It also gave an ED50 [3] of 70 mg/kg.
With CC(C)(C)c1ccc(-c2nc(N)nc(O)c2I)cc1 the ED50 [9] was “inactive”, the ED50 [5] was “inactive” and the ED50 [6] was “inactive”.
In the case of Nc1nc(O)c(Br)c(-c2c(F)cc(F)cc2F)n1, the ED50 [9] is reported as “inactive” and the Protection index [4] is reported as 0.
In the case of CC(C)(C)c1ccc(-c2nc(N)nc(O)c2Cl)cc1, the ED50 [9] is reported as “inactive”, the ED50 [5] is reported as “inactive” and the ED50 [6] is reported as “inactive”.
Nc1nc(O)c(Br)c(-c2ccc(F)cc2)n1 showed a Protection index [4] of 0.46, an ED50 [7] of over 400 mg/kg and an IFN [1] of 500 units/mL. It also gave an ED50 [2] of over 400 mg/kg and an ED50 [3] of 160 mg/kg.
CC(C)(C)c1ccc(-c2nc(N)nc(O)c2Br)cc1 was tested, and the ED50 [9] was “inactive”, the ED50 [5] was “inactive” and the ED50 [6] was “inactive”.
In the case of Nc1nc(O)c(I)c(-c2cccc(Cl)c2)n1, the Protection index [4] is reported as 0.65, the ED50 [7] is reported as 250 mg/kg and the IFN [1] is reported as 500 units/mL. The ED50 [2] was over 400 mg/kg and the ED50 [3] was 35 mg/kg.
Work on Cc1ccc(-c2nc(N)nc(O)c2Br)cc1 yielded an IFN [10] of 10 units/mL and an ED50 [3] of 200 mg/kg.
For Nc1nc(O)c(Br)c(-c2cccc(O)c2)n1, the ED50 [9] was “inactive” and the Protection index [4] was 0.
With Nc1nc(O)c(Cl)c(-c2ccccc2F)n1 the ED50 [7] was 115 mg/kg, the Protection index [11] was 0.69 and the IFN [12] was “>=2000 ml”. The ED50 [2] was 105 mg/kg and the ED50 [3] was 105 mg/kg.
In the case of Nc1nc(O)c(I)c(-c2ccc3ccccc3n2)n1, the ED50 [9] is reported as “inactive”, the ED50 [5] is reported as “inactive” and the ED50 [6] is reported as “inactive”.
Nc1nc(O)c(Br)c(-c2cc(Cl)cc(Cl)c2)n1 gave an ED50 [7] of over 400 mg/kg, an IFN [10] of 10 units/mL and an ED50 [2] of over 400 mg/kg. It also gave an ED50 [3] of 245 mg/kg.
Work on Nc1nc(O)c(I)c(-c2cccc3ccccc23)n1 yielded a Protection index [4] of 0.18, an ED50 [7] of over 400 mg/kg and an IFN [10] of 10 units/mL. The ED50 [2] was over 400 mg/kg and the ED50 [3] was 70 mg/kg.
Nc1nc(O)c(I)c(-c2ccc(-c3ccccc3)cc2)n1 was tested, and the ED50 [9] was “inactive”, the ED50 [5] was “inactive” and the ED50 [6] was “inactive”.
